Assay results: ChEMBL document CHEMBL4118259, “Synthesis of sulfadiazinyl acyl/aryl thiourea derivatives as calf intestinal alkaline phosphatase inhibitors, pharmacokinetic properties, lead optimization, Lineweaver-Burk plot evaluation and binding analysis” (Bioorg Med Chem, 2018)

How the values were obtained:
Conditions in all cases: Bos taurus
[1] = compound: O=C(NC(=S)Nc1ccc(S(=O)(=O)Nc2ncccn2)cc1)c1ccc(Cl)cc1; experiment: Mixed-type inhibition of calf intestinal alkaline phosphatase assessed as substrate Vmax at 0.015 uM using varying levels of p-NPP as substrate measured every minute for 10 mins by Lineweaver-Burk plot analysis (reference value: 1.2 10^-5deltaA/s)
Procedure, shortened: (§1)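 Same CIALP buffer and enzyme system with inhibitor at 0.0, 0.015 and 0.3 µM and p-NPP at 10, 5, 2.5, 1.25 and 0.625 mM. Initial velocities were read every minute over the first 10 min after enzyme addition. Inhibition type came from Lineweaver-Burk plots of 1/V vs 1/[S]. Ki came from secondary plots of slope vs inhibitor concentration, Ki′ from intercept vs concentration.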

[2] = compound: O=C(NC(=S)Nc1ccc(S(=O)(=O)Nc2ncccn2)cc1)c1ccc(Cl)cc1; experiment: Mixed-type inhibition of calf intestinal alkaline phosphatase assessed as substrate Vmax at 0.3 uM using varying levels of p-NPP as substrate measured every minute for 10 mins by Lineweaver-Burk plot analysis (reference value: 1.2 10^-5deltaA/s); procedure, shortened: as §1
[3] = compound: O=C(NC(=S)Nc1ccc(S(=O)(=O)Nc2ncccn2)cc1)c1ccc(Cl)cc1; experiment: Mixed-type inhibition of calf intestinal alkaline phosphatase assessed as substrate Km at 0.015 uM using varying levels of p-NPP as substrate by Lineweaver-Burk plot analysis (reference value: 0.833 mM); procedure, shortened: as §1
[4] = compound: O=C(NC(=S)Nc1ccc(S(=O)(=O)Nc2ncccn2)cc1)c1ccc(Cl)cc1; experiment: Mixed-type inhibition of calf intestinal alkaline phosphatase assessed as substrate Km at 0.3 uM using varying levels of p-NPP as substrate by Lineweaver-Burk plot analysis (reference value: 0.833 mM); procedure, shortened: as §1

B1: Intestinal-type alkaline phosphatase (Bos taurus), P19111 (protein)
chain: MQGACVLLLLGLHLQLSLGLVPVEEEDPAFWNRQAAQALDVAKKLQPIQTAAKNVILFLGDGMGVPTVTATRILKGQMNGKLGPETPLAMDQFPYVALSKTYNVDRQVPDSAGTATAYLCGVKGNYRTIGVSAAARYNQCKTTRGNEVTSVMNRAKKAGKSVGVVTTTRVQHASPAGAYAHTVNRNWYSDADLPADAQMNGCQDIAAQLVNNMDIDVILGGGRKYMFPVGTPDPEYPDDASVNGVRKRKQNLVQAWQAKHQGAQYVWNRTALLQAADDSSVTHLMGLFEPADMKYNVQQDHTKDPTLQEMTEVALRVVSRNPRGFYLFVEGGRIDHGHHDDKAYMALTEAGMFDNAIAKANELTSELDTLILVTADHSHVFSFGGYTLRGTSIFGLAPSKALDSKSYTSILYGNGPGYALGGGSRPDVNDSTSEDPSYQQQAAVPQASETHGGEDVAVFARGPQAHLVHGVEEETFVAHIMAFAGCVEPYTDCNLPAPTTATSIPDAAHLAASPPPLALLAGAMLLLLAPTLY
Vmax (10'-6deltaA/s) [1]: 8
Vmax (10'-5deltaA/s) [2]: 4.9
Km [3]: 1330 µM
Km [4]: 2000 µM
